Values joined by “and” are separate entries in the source; they are usually repeats but may differ in a detail not shown here. Identical values can stand only once. Counter-ions that a name gives are not always drawn. Marks after values point to notes of the source that are not given here. Blank lines part the entries; values can stand above or below the molecule they belong to.
Experiments:
CaV3.2 = CaV3.2 (Homo sapiens, UniProt O95180); assay: Whole-cell patch-clamp of Ca2+ currents; type: cell-based
Summary of the method: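 HEK293T cells co-transfected (Fugene 6) with CaV3.2 plus β2x13, α2δ-4 and eGFP; whole-cell recordings at room temperature 36–72 h later, 4–8 MΩ pipettes, 50–70% series-resistance compensation, P/−4 leak subtraction. Compound perfused in external solution (vehicle ≤1% DMSO); 0.1 Hz currents, steady-state % inhibition vs vehicle fitted by inhibitor–response regression (0–100 constrained). Boltzmann fits of I–V give Gmax, Vh, k, Vrev.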

CaV1.4 [1] = target: CaV1.4 (Homo sapiens, UniProt O60840); type: cell-based; conditions: for IC50: inhibition of ICa, Hill fit
[2] = system: Cav1.4 ICa in mouse cones; conditions: 5 μM, ref Davison et al., 2022; cited from earlier work
three CaV3 subtypes = conditions: ref Tringham et al., 2012; cited from earlier work
CaV1.4 T1007Y = CaV1.4 T1007Y (Homo sapiens, UniProt O60840, T1007Y); assay: Whole-cell patch-clamp of ICa in HEK293T cells, CaV1.4 T1007Y mutant; type: cell-based
CaV1.4 M1004A = CaV1.4 M1004A (Homo sapiens, UniProt O60840, M1004A); assay: Whole-cell patch-clamp of ICa in HEK293T cells, CaV1.4 M1004A mutant; type: cell-based
CaV1.4 M1129A = CaV1.4 M1129A (Homo sapiens, UniProt O60840, M1129A); assay: Whole-cell patch-clamp of ICa in HEK293T cells, CaV1.4 M1129A mutant; type: cell-based
CaV1.4 M1426A = CaV1.4 M1426A (Homo sapiens, UniProt O60840, M1426A); assay: Whole-cell patch-clamp of ICa in HEK293T cells, CaV1.4 M1426A mutant; type: cell-based
CaV1.2 [3] = target: CaV1.2 (Oryctolagus cuniculus, UniProt P15381); assay: Whole-cell patch-clamp of ICa in HEK293T cells transfected with CaV1.2; type: cell-based, rabbit; conditions: CaV1.2 WT
CaV1.2 V1063M = CaV1.2 V1063M (Oryctolagus cuniculus, UniProt P15381, V1063M); assay: Whole-cell patch-clamp of ICa in HEK293T cells, CaV1.2 V1063M mutant; type: cell-based, rabbit
CaV3 channels = conditions: ref Xiang et al., 2011; cited from earlier work
Cav1.4 [4] = conditions: ref Koschak et al., 2003; cited from earlier work
Cav1.2 [5] = conditions: ref Wei et al., 2024; cited from earlier work
[6] = CaV3.2, drug at 100 nM, mean ± SEM or median
[7] = CaV3.2, inhibition of ICa, Hill fit, mean ± SEM
[8] = CaV1.4, drug at 5 µM, Vhold −90 mV

Sequence of CaV1.4 (O60840 whole entry): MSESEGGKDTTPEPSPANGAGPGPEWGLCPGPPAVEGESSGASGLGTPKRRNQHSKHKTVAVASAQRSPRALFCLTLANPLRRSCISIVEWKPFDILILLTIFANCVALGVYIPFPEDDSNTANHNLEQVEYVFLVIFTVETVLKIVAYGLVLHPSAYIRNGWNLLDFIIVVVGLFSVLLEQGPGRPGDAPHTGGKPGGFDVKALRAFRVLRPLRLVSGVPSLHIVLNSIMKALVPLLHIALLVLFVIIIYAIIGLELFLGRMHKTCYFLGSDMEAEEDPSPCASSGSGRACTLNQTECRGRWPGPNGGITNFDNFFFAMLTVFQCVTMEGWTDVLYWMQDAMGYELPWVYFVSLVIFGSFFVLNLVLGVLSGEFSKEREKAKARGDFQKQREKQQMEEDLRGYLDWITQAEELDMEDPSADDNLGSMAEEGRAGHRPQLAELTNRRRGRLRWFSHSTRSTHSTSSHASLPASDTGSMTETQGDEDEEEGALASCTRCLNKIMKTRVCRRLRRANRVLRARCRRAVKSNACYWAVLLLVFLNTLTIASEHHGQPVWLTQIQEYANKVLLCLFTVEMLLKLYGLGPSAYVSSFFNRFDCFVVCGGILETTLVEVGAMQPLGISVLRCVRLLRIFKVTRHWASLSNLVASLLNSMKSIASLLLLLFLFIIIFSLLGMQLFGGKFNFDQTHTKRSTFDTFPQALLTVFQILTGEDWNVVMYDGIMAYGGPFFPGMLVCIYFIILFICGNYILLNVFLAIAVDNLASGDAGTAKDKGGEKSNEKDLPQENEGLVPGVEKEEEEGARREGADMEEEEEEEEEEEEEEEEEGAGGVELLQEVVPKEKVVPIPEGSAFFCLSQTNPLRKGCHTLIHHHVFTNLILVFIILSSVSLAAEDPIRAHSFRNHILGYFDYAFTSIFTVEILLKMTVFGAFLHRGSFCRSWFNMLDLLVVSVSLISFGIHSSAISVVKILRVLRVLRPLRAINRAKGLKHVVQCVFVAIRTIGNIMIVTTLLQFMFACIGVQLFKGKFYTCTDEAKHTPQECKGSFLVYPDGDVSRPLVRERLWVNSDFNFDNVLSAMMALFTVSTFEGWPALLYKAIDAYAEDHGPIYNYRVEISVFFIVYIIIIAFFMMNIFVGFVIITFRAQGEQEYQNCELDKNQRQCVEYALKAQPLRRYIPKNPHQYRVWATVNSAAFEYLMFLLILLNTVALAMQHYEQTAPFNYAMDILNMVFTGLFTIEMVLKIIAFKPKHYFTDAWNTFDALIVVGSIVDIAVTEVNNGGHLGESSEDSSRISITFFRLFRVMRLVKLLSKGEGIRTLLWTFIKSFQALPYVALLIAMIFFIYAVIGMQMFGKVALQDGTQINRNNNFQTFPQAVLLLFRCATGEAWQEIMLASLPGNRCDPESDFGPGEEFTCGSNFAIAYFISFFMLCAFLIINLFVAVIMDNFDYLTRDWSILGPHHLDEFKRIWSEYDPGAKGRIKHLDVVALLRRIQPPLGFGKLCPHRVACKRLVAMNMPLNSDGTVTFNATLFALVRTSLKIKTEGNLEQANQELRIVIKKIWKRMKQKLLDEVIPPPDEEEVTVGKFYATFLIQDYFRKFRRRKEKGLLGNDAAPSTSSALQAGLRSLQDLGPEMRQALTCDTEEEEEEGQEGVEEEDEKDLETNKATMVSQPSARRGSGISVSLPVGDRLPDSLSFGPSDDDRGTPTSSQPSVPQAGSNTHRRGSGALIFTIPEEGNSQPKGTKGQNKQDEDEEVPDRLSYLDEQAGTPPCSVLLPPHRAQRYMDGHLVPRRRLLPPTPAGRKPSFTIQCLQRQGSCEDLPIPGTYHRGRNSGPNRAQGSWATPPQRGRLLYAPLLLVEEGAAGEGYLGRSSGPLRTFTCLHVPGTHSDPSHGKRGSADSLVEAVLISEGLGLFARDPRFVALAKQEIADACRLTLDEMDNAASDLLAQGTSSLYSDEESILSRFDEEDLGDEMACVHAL
Sequence of CaV1.4 (Q08289 whole entry partner): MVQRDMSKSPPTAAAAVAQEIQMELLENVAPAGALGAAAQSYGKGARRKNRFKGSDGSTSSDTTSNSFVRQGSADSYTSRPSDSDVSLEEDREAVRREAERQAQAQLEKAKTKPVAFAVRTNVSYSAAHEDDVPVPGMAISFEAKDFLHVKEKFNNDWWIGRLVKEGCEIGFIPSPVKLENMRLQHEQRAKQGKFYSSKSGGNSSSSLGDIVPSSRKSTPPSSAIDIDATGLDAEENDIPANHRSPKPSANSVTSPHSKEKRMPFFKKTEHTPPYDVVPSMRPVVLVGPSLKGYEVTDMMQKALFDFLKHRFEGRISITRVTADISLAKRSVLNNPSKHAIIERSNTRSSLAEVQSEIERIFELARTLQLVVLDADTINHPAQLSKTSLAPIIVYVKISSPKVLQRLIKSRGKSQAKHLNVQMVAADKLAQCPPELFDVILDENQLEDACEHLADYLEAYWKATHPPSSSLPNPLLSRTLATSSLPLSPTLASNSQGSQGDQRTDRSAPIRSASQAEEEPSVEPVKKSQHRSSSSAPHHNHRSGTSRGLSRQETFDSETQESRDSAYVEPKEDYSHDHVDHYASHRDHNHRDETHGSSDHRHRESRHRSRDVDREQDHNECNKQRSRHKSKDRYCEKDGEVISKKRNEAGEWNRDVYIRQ
Sequence of CaV1.4 (Q7Z3S7 20-991 partner limits assumed): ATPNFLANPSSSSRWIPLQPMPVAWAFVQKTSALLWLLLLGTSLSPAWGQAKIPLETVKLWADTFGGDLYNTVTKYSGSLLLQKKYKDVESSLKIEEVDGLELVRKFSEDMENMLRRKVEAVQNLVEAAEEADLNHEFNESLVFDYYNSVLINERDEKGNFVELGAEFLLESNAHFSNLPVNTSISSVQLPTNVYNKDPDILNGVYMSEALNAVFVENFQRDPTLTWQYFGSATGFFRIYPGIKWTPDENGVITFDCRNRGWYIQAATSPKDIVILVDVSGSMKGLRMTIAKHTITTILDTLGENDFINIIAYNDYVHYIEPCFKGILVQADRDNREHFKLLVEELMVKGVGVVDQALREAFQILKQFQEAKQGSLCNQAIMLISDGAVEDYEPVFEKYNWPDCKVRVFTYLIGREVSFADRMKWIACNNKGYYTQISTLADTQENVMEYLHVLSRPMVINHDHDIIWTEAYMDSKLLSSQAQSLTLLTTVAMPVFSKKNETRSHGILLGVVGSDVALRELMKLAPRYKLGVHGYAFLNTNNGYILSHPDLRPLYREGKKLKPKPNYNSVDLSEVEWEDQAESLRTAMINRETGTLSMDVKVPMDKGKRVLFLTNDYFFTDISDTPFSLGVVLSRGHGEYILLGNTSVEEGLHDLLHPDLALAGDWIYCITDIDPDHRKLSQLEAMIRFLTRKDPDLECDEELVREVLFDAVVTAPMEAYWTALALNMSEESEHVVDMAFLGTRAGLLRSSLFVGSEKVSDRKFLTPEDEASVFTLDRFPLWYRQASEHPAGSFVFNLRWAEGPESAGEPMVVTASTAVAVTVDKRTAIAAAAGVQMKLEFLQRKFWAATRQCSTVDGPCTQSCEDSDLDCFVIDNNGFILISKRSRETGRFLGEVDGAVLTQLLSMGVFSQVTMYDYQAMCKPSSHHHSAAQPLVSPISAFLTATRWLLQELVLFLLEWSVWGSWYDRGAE
Sequence of CaV1.4 (Q7Z3S7 992-1137 partner limits assumed): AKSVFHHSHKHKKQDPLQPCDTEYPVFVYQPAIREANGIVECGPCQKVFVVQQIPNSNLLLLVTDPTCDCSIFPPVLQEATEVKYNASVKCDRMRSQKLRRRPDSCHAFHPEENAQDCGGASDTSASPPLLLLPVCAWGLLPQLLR
Sequence of CaV1.4 T1007Y (O60840 whole entry T1007Y): as the sequence (O60840 whole entry) above, with T1007Y counted along it
Sequence of CaV1.4 T1007Y (Q08289 whole entry partner): as the sequence (Q08289 whole entry partner) above
Sequence of CaV1.4 T1007Y (Q7Z3S7 20-991 partner limits assumed): as the sequence (Q7Z3S7 20-991 partner limits assumed) above
Sequence of CaV1.4 T1007Y (Q7Z3S7 992-1137 partner limits assumed): as the sequence (Q7Z3S7 992-1137 partner limits assumed) above

Vrev (CaV3.2; CaV3.2, drug at 100 nM): 42.96 ± 1.86 mV
inhibition of the peak ICa amplitude (CaV3.2; CaV3.2, drug at 100 nM): ~ 40%
Gmax (CaV3.2; CaV3.2, drug at 100 nM, Boltzmann fit of I-V, mean ± SEM or median): 0.55 ± 0.13 nS/pF
Vh (CaV3.2; [6]): -33.47 ± 3.65 mV
k (CaV3.2; [6]): 6.75^† mV
Hill Slope (CaV3.2; CaV3.2, dose-response fit): 0.82 ± 0.10
IC50 (CaV3.2; [7]): 0.26 ± 0.04 µM
IC50 (CaV3.2; CaV3.2 ICa): ~0.265 µM
Gmax (CaV1.4 [1]; [8]): 0.0845 ± 0.0387 nS/pF
Vh (CaV1.4 [1]; [8]): -6.10 ± 1.54 mV
Vrev (CaV1.4 [1]; [8]): 60.73 ± 4.72 mV
k (CaV1.4 [1]; [8]): 8.89 ± 0.50 mV
Hill Slope (CaV1.4 [1]; CaV1.4 WT, dose-response fit): 0.22 ± 0.04
IC50 (CaV1.4 [1]; CaV1.4 WT): 31.5 ± 21 µM
IC50 for Cav1.4 higher than that for Cav3.2 (CaV1.4 [1]; Cav1.4 versus Cav3.2): ~ 100 fold
SMILES: CC(C)(C)NC(=O)CN1CCC(CNC(=O)c2cc(F)cc(Cl)c2)CC1 [Z944]
effect on amplitude of Cav1.4 ICa [2]: increased the amplitude
affinity for CaV3 subtypes higher than for CaV2.2 and CaV1.2 (three CaV3 subtypes): 70-100 times

IC50 (CaV3.2; [7]): 0.0237 ± 0.0025 µM
IC50 (CaV3.2; CaV3.2 ICa): ~0.024 µM
IC50 (CaV1.4 [1]; CaV1.4 WT): 2.1 ± 0.51 µM
IC50 (CaV1.4 T1007Y; CaV1.4 T1007Y): ~20 µM and 20 µM
IC50 (CaV1.4 M1004A): 310 ± 190 µM
IC50 (CaV1.4 M1129A): 0.45 ± 0.16 µM
IC50 (CaV1.4 M1426A): 15 ± 2.9 µM
SMILES: CC(C)(C)CCN1C[C@@H]2C(CNC(=O)c3cc(Cl)cc(Cl)c3)[C@@H]2C1 (stereo partly shown) [ML218, ML218 hydrochloride]
IC50 (CaV1.2 [3]): ~37 µM and 37 µM
IC50 (CaV1.2 V1063M): 120 ± 60 µM
IC50 (CaV3 channels): < 0.5 µM

inhibition at 1 µM (CaV1.4 [1]; HEK-293T, read-out: inhibition of ICa amplitude): ~78%
inhibition at 1 µM (CaV1.4 T1007Y; HEK-293T, read-out: inhibition of ICa): ~17%
SMILES: COC(=O)C1=C(C)NC(C)=C(C(=O)OC(C)C)C1c1cccc2nonc12 (stereo not shown) [isradipine]
increase in the extent of block on shifting Vhold from −90 mV to −50 mV (Cav1.4 [4]): ~ 80%

SMILES: COC(=O)C1=C(C)NC(C)=C(C(=O)OC2CCCN(Cc3ccccc3)C2)C1c1cccc([N+](=O)[O-])c1 (stereo not shown) [benidipine]
higher potency compared to nifedipine (Cav1.2 [5]): 10 fold
